Test system: calf thymus double-stranded DNA (dsDNA)
Assay: Thermal transition of DNA
Assay type: binding
Details: 15 μM compound, calf thymus dsDNA 6 μg/ml, pH 7.0
Summary of the method: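 Calf thymus dsDNA (6 μg/ml) in 0.1 M sodium phosphate pH 7.0 with 1% DMSO was tested with or without test compound, with ethidium bromide as intercalator control. Samples were equilibrated at 78 °C for 10 min, then raised 1 °C every 2 min. Absorbance was recorded on a spectrophotometer with a thermoelectric cell holder, and compound-only absorbance was subtracted to give Tm.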

CC[n+]1c(-c2ccccc2)c2cc(N)ccc2c2ccc(N)cc21 [ethidium bromide, reference compound]
effect on melting temperature (Tm) / thermal transition of dsDNA: clear shift of thermal transition
